From ChEMBL document CHEMBL5620421, “2,6-Disubstituted 7-(naphthalen-2-ylmethyl)-7H-purines as a new class of potent antitubercular agents inhibiting DprE1” (Eur J Med Chem, 2023)
≈ marks a conversion by molar mass, not a printed value. Calls of active or inactive are those of the source. No cut-off for these calls is given here.

Tests used:
[1] = system: Mycobacterium tuberculosis; assay: (§1) Antimycobacterial activity against isoniazid/ethambutol/rifampin/streptomycin/amikacin/gentamicin/clofazimine/ofloxacin […] MDR/XDR clinical isolate Mycobacterium tuberculosis PRAHA 4 assessed as inhibition of mycobacterial growth measured after 14 to 21 days of incubation by Sulas semisynthetic medium based assay; type: functional, organism-based; conditions: time 14-21 day
Method in brief: (§2)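 Clinical MDR/XDR M. tuberculosis isolates were tested by the Sula's semisynthetic medium micromethod. Compounds in DMSO at 1000 to 0.5 μmol/L, in twofold-type steps. Incubation at 37 °C, read at 14 and 21 days. MIC99 is the lowest concentration inhibiting >99% of growth. Drug resistance or susceptibility of each isolate is to amikacin, clofazimine, gentamicin, ofloxacin, streptomycin and the others listed.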

[2] = system: Mycobacterium tuberculosis; assay: as §1, with “234/2005” for “PRAHA 4”; type: functional, organism-based; conditions: time 14-21 day; method in brief: as §2
[3] = system: Mycobacterium tuberculosis; assay: as §1, with “PRAHA 1” for “PRAHA 4”; type: functional, organism-based; conditions: time 14-21 day; method in brief: as §2
[4] = system: Mycobacterium tuberculosis; assay: as §1, with “7357/1998” for “PRAHA 4”; type: functional, organism-based; conditions: time 14-21 day; method in brief: as §2
[5] = system: Mycobacterium tuberculosis; assay: as §1, with “9449/2007” for “PRAHA 4”; type: functional, organism-based; conditions: time 14-21 day; method in brief: as §2
[6] = system: Mycobacterium tuberculosis; assay: as §1, with “8666/2010” for “PRAHA 4”; type: functional, organism-based; conditions: time 14-21 day; method in brief: as §2
[7] = system: Mycobacterium tuberculosis; assay: Antibacterial activity against Mycobacterium tuberculosis H37Rv assessed as inhibition of bacterial growth by micro-broth dilution method; type: functional
Method in brief: (§3)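 Micromethod MIC in Sula's semisynthetic medium. MIC is the lowest concentration inhibiting >99% of the mycobacterial population. Isoniazid was the standard drug.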

Staphylococcus aureus [8] = assay: Antibacterial activity against methicilin-resistant Staphylococcus aureus C1923 assessed as inhibition of bacterial growth incubated for 24 to 48 hrs by microdilution broth method; type: functional, organism-based; conditions: time 24-48 hrs
Method in brief: (§4)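 Clinical isolates, stored at −70 °C, were passaged twice on Mueller-Hinton agar. Broth microdilution in Mueller-Hinton broth, pH 7.4, with twofold serial dilutions. DMSO was at most 1% final. Inoculum 1.5 × 10⁸ CFU/mL suspension. MIC is 95% growth inhibition, read after 24 and 48 h at 36 °C.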

[9] = system: Staphylococcus epidermidis; assay: Antibacterial activity against Staphylococcus epidermidis C1936 assessed as inhibition of bacterial growth incubated for 24 to 48 hrs by microdilution broth method; type: functional, organism-based; conditions: time 24-48 hrs
Method in brief: (§5)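 Clinical isolates kept at –70 °C and subcultured twice on Mueller-Hinton agar, using the second subculture. Broth microdilution in Mueller-Hinton broth at pH 7.4 with two-fold serial compound dilutions and DMSO ≤1% final. Inoculum was 10 μL of a 1.5 × 10⁸ CFU/mL suspension. Incubated at 36 °C ± 1 °C and read at 24 h and 48 h. MIC taken as 95% growth inhibition.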

Mycobacterium kansasii [10] = assay: Antitubercular activity against Mycobacterium kansasii CNCTC My 235/80 assessed as inhibition of bacterial growth measured after 14 days of incubation by Sulas semisynthetic medium based assay; type: functional; conditions: CNCTC My 235/80, 336 h, time 14 day
Method in brief: (§6)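 Micromethod in Sula's semisynthetic medium. MIC is the lowest concentration inhibiting >99% of the mycobacterial population. Isoniazid was the standard.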

HepG2 = assay: Cytotoxicity against human HepG2 cells incubated for 24 hrs by MTT assay; type: functional, cell-based; conditions: HepG2, 24 h
Method in brief: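 HepG2 cells in DMEM with 10% FBS, seeded at 15 × 10³ cells/well and attached overnight. Exposed for 24 h to serial dilutions prepared from DMSO stocks, final DMSO ≤1%. Then given fresh medium with 0.5 mg/mL MTT for 1 h at 37 °C. Formazan dissolved in DMSO and read at 570 nm. IC50 from 4-parameter nonlinear regression; three independent experiments in triplicate, mean ± SD.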

Enterococcus faecium = assay: Antibacterial activity against vancomycin-resistant Enterococcus faecium assessed as inhibition of bacterial growth incubated for 24 to 48 hrs by microdilution broth method; type: functional, organism-based; conditions: time 24-48 hrs; method in brief: as §4
Mycobacterium kansasii [11] = assay: Antitubercular activity against Mycobacterium kansasii CNCTC My 235/80 assessed as inhibition of bacterial growth measured after 21 days of incubation by Sulas semisynthetic medium based assay; type: functional; conditions: CNCTC My 235/80, 504 h, time 21 day; method in brief: as §6
Escherichia coli = assay: Antibacterial activity against Escherichia coli A1235 assessed as inhibition of bacterial growth incubated for 24 to 48 hrs by microdilution broth method; type: functional, organism-based; conditions: time 24-48 hrs; method in brief: as §5
[12] = system: Mycobacterium tuberculosis; assay: Antitubercular activity against Mycobacterium tuberculosis CNCTC My 331/88 (H37Rv) assessed as inhibition of bacterial growth measured after 21 days of incubation by Sulas semisynthetic medium based assay; type: functional; conditions: 504 h, time 21 day; method in brief: as §3
[13] = Selectivity index, ratio of IC50 for cytotoxicity against human HepG2 cells by MTT assay to MIC99 for antitubercular activity against Mycobacterium tuberculosis CNCTC My 331/88 (H37Rv) assessed as inhibition of bacterial growth measured after 14 days of incubation; type: functional; conditions: time 14 day
Method in brief: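 HepG2 cells, 15 × 10³/well, were attached overnight and exposed 24 h to serial dilutions (DMSO ≤1%). Read by MTT at 0.5 mg/mL for 1 h and 570 nm. IC50 from 4-parameter regression, three independent experiments in triplicate. SI is HepG2 IC50 divided by H37Rv MIC99.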

[14] = system: Mycobacterium tuberculosis; assay: Antitubercular activity against Mycobacterium tuberculosis CNCTC My 331/88 (H37Rv) assessed as inhibition of bacterial growth measured after 14 days of incubation by Sulas semisynthetic medium based assay; type: functional; conditions: 336 h, time 14 day; method in brief: as §3
Klebsiella pneumoniae [15] = assay: Antibacterial activity against ESBL negative Klebsiella pneumoniae C1950 assessed as inhibition of bacterial growth incubated for 24 to 48 hrs by microdilution broth method; type: functional, organism-based; conditions: time 24-48 hrs; method in brief: as §5
Staphylococcus aureus [16] = assay: Antibacterial activity against Staphylococcus aureus C1947 assessed as inhibition of bacterial growth incubated for 24 to 48 hrs by microdilution broth method; type: functional, organism-based; conditions: time 24-48 hrs; method in brief: as §5
Pseudomonas aeruginosa = assay: Antibacterial activity against multidrug-resistant Pseudomonas aeruginosa A1245 assessed as inhibition of bacterial growth incubated for 24 to 48 hrs by microdilution broth method; type: functional, organism-based; conditions: time 24-48 hrs; method in brief: as §4
Mycobacterium kansasii [17] = assay: Antitubercular activity against Mycobacterium kansasii CNCTC My 235/80 assessed as inhibition of bacterial growth measured after 7 days of incubation by Sulas semisynthetic medium based assay; type: functional; conditions: CNCTC My 235/80, 168 h, time 7 day; method in brief: as §6
Mycobacterium avium [18] = assay: Antitubercular activity against Mycobacterium avium CNCTC My 330/88 assessed as inhibition of bacterial growth measured after 14 days of incubation by Sulas semisynthetic medium based assay; type: functional; conditions: CNCTC My 330/88, 336 h, time 14 day
Method in brief: (§7)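 M. avium was tested by the micromethod in Sula's semisynthetic medium. Compounds in DMSO at 1000 to 0.5 μmol/L. Incubation at 37 °C, read at 14 and 21 days. MIC is the lowest concentration giving >99% growth inhibition.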

Mycobacterium avium [19] = assay: Antitubercular activity against Mycobacterium avium CNCTC My 330/88 assessed as inhibition of bacterial growth measured after 21 days of incubation by Sulas semisynthetic medium based assay; type: functional; conditions: CNCTC My 330/88, 504 h, time 21 day; method in brief: as §7
Klebsiella pneumoniae [20] = assay: Antibacterial activity against ESBL positive Klebsiella pneumoniae C1914 assessed as inhibition of bacterial growth incubated for 24 to 48 hrs by microdilution broth method; type: functional, organism-based; conditions: time 24-48 hrs; method in brief: as §5
[21] = system: Mycobacterium tuberculosis; assay: Antibacterial activity against Mycobacterium tuberculosis H37Rv (ATCC 27294) assessed as inhibition of bacterial growth incubated for 14 days; type: functional; conditions: 336 h, time 14 day; method in brief: as §3

GENTAMICIN
MIC99 [1]: 0.5 µM
MIC99 [2]: 0.25 µM
MIC99 [3]: 1 µM
MIC99 [4]: 1 µM
MIC99 [5]: 1 µM
MIC99 [6]: 2 µM

C[C@H]1COC2(CCN(c3nc(=O)c4cc(C(F)(F)F)cc([N+](=O)[O-])c4s3)CC2)O1 [BTZ-043]
MIC [7]: 1 ng/mL (≈ 2.32 nM)

CC(C)c1ccc(Cn2cnc3nc(N4CCOCC4)[nH]c(=O)c32)cc1
Activity (Staphylococcus aureus [8]): inactive
Activity [9]: inactive
MIC99 (Mycobacterium kansasii [10]): > 500 µM
IC50 (HepG2): > 125 µM
Activity (Enterococcus faecium): inactive
MIC99 (Mycobacterium kansasii [11]): > 500 µM
Activity (Escherichia coli): inactive
MIC99 [12]: 32 µM (≈ 11.3 µg/mL)
Selectivity Index [13]: >7.8
MIC99 [14]: 16 µM (≈ 5.65 µg/mL)
Activity (Klebsiella pneumoniae [15]): inactive
Activity (Staphylococcus aureus [16]): inactive
Activity (Pseudomonas aeruginosa): inactive
MIC99 (Mycobacterium kansasii [17]): > 500 µM
MIC99 (Mycobacterium avium [18]): > 500 µM
MIC99 (Mycobacterium avium [19]): > 500 µM
Activity (Klebsiella pneumoniae [20]): inactive

COc1ncnc(Cn2cc(C(=O)NCCO)c3ncc(C)cc32)c1C [TBA-7371]
MIC [21]: 640 ng/mL (≈ 1800 nM)

O=c1nc(N2CCN(CC3CCCCC3)CC2)sc2c([N+](=O)[O-])cc(C(F)(F)F)cc12 [MACOZINONE]
MIC [7]: ≤ 0.19 ng/mL

CCNc1nc(N2CCOCC2)nc2ncn(Cc3ccc4cc(F)ccc4c3)c12
Activity (Staphylococcus aureus [8]): inactive
Activity [9]: inactive
MIC99 (Mycobacterium kansasii [10]): 16 µM (≈ 6.5 µg/mL)
IC50 (HepG2): 40.7 µM
Activity (Enterococcus faecium): inactive
MIC99 (Mycobacterium kansasii [11]): 16 µM (≈ 6.5 µg/mL)
Activity (Escherichia coli): inactive
MIC99 [12]: 8 µM (≈ 3.25 µg/mL)
Selectivity Index [13]: 10.18
MIC99 [14]: 4 µM (≈ 1.63 µg/mL)
Activity (Klebsiella pneumoniae [15]): inactive
Activity (Staphylococcus aureus [16]): inactive
Activity (Pseudomonas aeruginosa): inactive
MIC99 (Mycobacterium kansasii [17]): 16 µM (≈ 6.5 µg/mL)
MIC99 (Mycobacterium avium [18]): > 500 µM
MIC99 (Mycobacterium avium [19]): > 500 µM
Activity (Klebsiella pneumoniae [20]): inactive

O=C1CCc2c(OC[C@]3(O)CCN(c4c(F)cc(Cl)cc4F)C[C@H]3O)ccc(F)c2N1 [QUABODEPISTAT]
MIC [21]: 0.5 ng/mL (≈ 1.09 nM)
